Experimental data from different studies.
Lines come from different studies, so protocols differ.
TEC phosphorylated: Tyrosine-protein kinase Tec, phosphorylated (TEC, Homo sapiens, UniProt P42680)
TEC: Tyrosine-protein kinase Tec (TEC, Homo sapiens, UniProt P42680)

Structure (SMILES) | target | observed | mode | method | concentration | endpoint | result
Cc1cc(NC(=O)c2cccc3cc(-c4cccc5[nH]nc(N)c45)ccc23)ccc1F | TEC phosphorylated | enzyme activity | inhibitor | – | 0.1 µM | activity vs control | 90%
O=C(Nc1cnn(-c2csc(C(=O)NC3COC3)c2)c1)Nc1ccccc1Cl | TEC | enzyme activity | inhibitor | – | 5 µM | remaining activity | 97.2%
O=C1NC(=O)c2cc(Nc3ccc(F)cc3)c(Nc3ccc(F)cc3)cc21 | TEC | cell-free assay | – | – | 0.5 µM | remaining signal | 102%
Cc1cnc(NC2CCOCC2)nc1-n1cnc(C(=O)NC(CN)c2cc(F)cc(Cl)c2)c1 (centres unmarked) | TEC phosphorylated | enzyme activity | inhibitor | radiometric | 1 µM | remaining activity | 102%
Nc1ncnc2occ(-c3ccc(NC(=O)Nc4cc(C(F)(F)F)ccc4F)cc3)c12 | TEC | cell-free assay | inhibitor | – | 20 µM | remaining signal | 53%
Nc1c(C(=O)NCc2ccc(C(=O)NCCCC3CCCCC3)cc2)cnn1-c1ccccc1 | TEC | cell-free assay | – | competition with immobilised ligand | 0.1 µM | remaining binding | 100%
O=C1Nc2ccc(Cl)cc2C1=Cc1cc(Cl)c(O)c(Cl)c1 | TEC | cell-free assay | – | – | 0.5 µM | remaining signal | 109%
O=C(N[C@@H](C1CC1)C(F)(F)F)c1cc(-c2cnn3cc(-c4ccc(F)cc4)cnc23)cs1 | TEC | enzyme activity | inhibitor | radiometric | 40 nM | inhibition | 0%
CC(=O)C1=C(C)N(c2cccc(C(F)(F)F)c2)C(=O)N[C@@H]1c1ccc(C#N)nc1 | TEC | binding | – | competition with immobilised ligand | 1 µM | remaining binding | 100%
CC(C)(C)c1nc(-c2cccc(NS(=O)(=O)c3c(F)cccc3F)c2F)c(-c2ccnc(N)n2)s1 | TEC | enzyme activity | inhibitor | radiometric | 1 µM | remaining activity | 87%
CN1CC(Oc2cnc(C#N)cc2-c2ccn3nc(NC(=O)C4CC4)cc3c2)C1 | TEC phosphorylated | enzyme activity | inhibitor | – | 1 µM | inhibition | 25%
c1nc2c(Nc3ccc4c(c3)OCCO4)nc(Nc3ccc4c(c3)OCCO4)nc2[nH]1 | TEC | enzyme activity | inhibitor | – | 10 µM | activity vs control | 2.5%
O=C(O)c1cc(-c2ccc(C3CCNCC3)cc2)c2ccc(-c3ccc(C(F)(F)F)cc3)cc2c1 | TEC | cell-free assay | – | competition with immobilised ligand | 1 µM | remaining binding | 100%
CC/C(=N\NC(=O)NCc1cccc(O)c1)c1ccc(O)c(C)c1O | TEC | enzyme activity | inhibitor | – | 0.1 µM | inhibition | 0.2%
CC(=O)N1CCC(c2ccc(C(=O)NC(=N)N)cc2C(F)(F)F)CC1 | TEC | binding | – | competition with immobilised ligand | 1 µM | remaining binding | 100%
C[S+]([O-])c1ccc(-c2nc(-c3ccncc3)c(-c3ccc(F)cc3)[nH]2)cc1 (centres unmarked) | TEC | cell-free assay | – | – | 0.5 µM | remaining signal | 113%
O=C(O)[C@@H]1[C@@H](Cn2nnc3ccccc3c2=O)CC[C@H]1C(=O)c1ccc(OCCC2CCOCC2)cc1 | TEC | binding | – | competition with immobilised ligand | 1 µM | remaining binding | 95%
COc1cc(Cl)c(C(=O)N[C@@H](CN[C@H]2CC[C@@H](N)CC2)Cc2ccc(C#N)cc2)cc1-c1ccc(CN[C@H](C)c2ccc(C)cc2)o1 | TEC phosphorylated | enzyme activity | inhibitor | – | 1 µM | remaining activity | 90%
CN(c1ccnc(CNc2nc(Nc3ccc4c(c3)CC(=O)N4)ncc2C(F)(F)F)n1)S(C)(=O)=O | TEC | cell-free assay | – | competition with immobilised ligand | 1 µM | remaining binding | 100%
Cc1ccc(C(=O)NCc2ccsc2)cc1C#Cc1cn(C(C)C)c2ncnc(N)c12 | TEC phosphorylated | enzyme activity | inhibitor | – | 1 µM | activity vs control | 107%
